Calls of active or inactive are those of the source.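 Rule for the calls: active = duplicate-averaged activation above buffer control mean plus 5 SD of those controls; inactive = the rest.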

The assay can be described thus: thallium flux activation in parental CHO cells, counter-screen for KCNQ1 potentiator project (AID 493006). To be noted: parental CHO-K1 cells, FluxOR thallium flux, at 10 µM; stronger effect = higher value. In outline:
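Assay system: Untransfected host CHO-K1 cells with FluxOR thallium dye | Probe or stimulus: Potassium/thallium depolarization pulse | Schedule: Overnight 37 °C plating, 90 min RT dye, 20 min compound | Detection: Kinetic thallium-flux fluorescence | Read-out: Max-minus-min fluorescence over baseline, percent of buffer-to-R-L3 span | Benchmarks: Low control buffer, high control R-L3 activator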
For orientation: A counterscreen serves to expose hits that act by an unwanted route or on another target.
For `COc1ccc(/C=N/N=C2/NC(=O)C(c3ccccc3)S2)c(OC)c1` (stereo not given), the outcome was inactive.
In the case of `Cc1nc(NCc2cccnc2)c2c3c(sc2n1)CC(C)CC3` (stereo not given), the activation is 299% (active).
On to `COc1ccc(C)cc1NC(=O)C(=O)NNC(=O)c1ccco1`, for which the activation was 377% (active).
`COc1ccc(-n2nc3c(c2NC(=O)c2ccc4c(c2)OCO4)CS(=O)(=O)C3)cc1`: the activation is 224% (active).
Take `Fc1cccc(/C=N/Nc2ccc3ccccc3n2)c1`: the outcome was inactive.
For `Cc1cc(=O)oc2cc(OCC3CC(c4ccccc4Cl)=NO3)ccc12` (stereo not given), the activation is 156% (active).
`COC(=O)c1ccc(/C=C/c2ccc3cccc(OC)c3n2)cc1`: the outcome was inactive.
On the same count and under the same terms, the result for `CN1C=CC=C/C1=C1\SC(=S)N(C2CCCCC2)C1=O` reads “inactive”.
Regarding `S=c1[nH]nc(CSc2nc3ccccc3s2)n1C1CCCCC1`, the activation was 142% (active).
Take `COc1cccc(/C=N/Nc2snc(SC)c2C#N)c1O`: the result was inactive.
On the same count and under the same terms, with `N#CCn1c(CCl)nc2ccccc2c1=O` the entry was “inactive”.
As for `O=C(NC(=S)N(Cc1ccccc1)Cc1ccccc1)c1ccccc1F`, the activation is 225% (active).
For `O=C(NC(=S)N1CCCCCC1)c1ccccc1`, the result was inactive.
Turning to `CCCCC(Nc1ncnc2ccccc12)C(=O)O` (stereo not given), the outcome was inactive.
On to `COc1ccccc1C(=O)NNC(=O)C(=O)NC(C)(C)C`, for which the activation is 185% (active).
Consider `CC(=O)c1c(C)[nH]c(C(=O)OCc2nc3ccsc3c(=O)[nH]2)c1C`, for which the result was inactive.
As for `O=C(NCc1ccccc1)C(=O)NCC1CCCN1S(=O)(=O)c1cccs1` (stereo not given), the outcome was inactive.
Same read-out and setting: with `CCN(CC)S(=O)(=O)c1cc(OC)ccc1N=Nc1ccc(O)c2ncccc12` the entry was “inactive”; with `O=C(NC1CC1)C1=NOC(CNc2ncc(C(F)(F)F)cc2Cl)C1` (stereo not given), “inactive”; with `Cc1ccc(Cn2c(SCC(=O)N3CC(=O)Nc4ccccc43)nc3ccccc3c2=O)cc1`, “inactive”.

The values are drawn from PubChem BioAssay.
